Source: ChEMBL document CHEMBL1649090, “Discovery of (7R)-14-cyclohexyl-7-{[2-(dimethylamino)ethyl](methyl) amino}-7,8-dihydro-6H-indolo[1,2-e][1,5]benzoxazocine-11-carboxylic acid (MK-3281), a potent and orally bioavailable finger-loop inhibitor of the hepatitis C virus NS5B polymerase” (J Med Chem, 2011)

Legend:
Hepatitis C virus [1] = test: Antiviral activity against HCV1b infected in human Huh-7 cells assessed as inhibition of viral RNA replication after 96 hrs by ELISA assay in presence of 10% fetal calf serum; assay type: functional, organism-based, Hepacivirus hominis; details: genotype 1b, Huh-7, 96 h
Hepatitis C virus [2] = test: Inhibition of HCV1b NS5B delta21 polymerase after 1 hr; assay type: single protein, Hepatitis C virus subtype 1b
How it was run: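 Enzyme inhibition IC50 measured on genotype 1b HCV NS5B polymerase truncated by 21 C-terminal residues (ΔC21).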

Hepatitis C virus [3] = test: Antiviral activity against HCV1b infected in human Huh-7 cells assessed as inhibition of viral RNA replication after 96 hrs by ELISA assay in presence of 50% normal human serum; assay type: functional, organism-based, Hepacivirus hominis; details: genotype 1b, Huh-7, 96 h
[4] = Clearance in Sprague-Dawley rat at 3 mg/kg, iv; assay type: ADME, organism-based; set-up: dose 3 mg/kg, route intravenous; details: in vivo
How it was run: (§1)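 Sprague-Dawley rats (n = 3) received the compound as its TFA salt in DMSO/PEG400/water 20%/60%/20%, as a single iv dose of 3 mg/kg or a single oral dose of 3 mg/kg. Liver tissue and plasma concentrations were measured 6 h after the oral dose.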

[5] = Half life in Sprague-Dawley rat at 3 mg/kg, iv; assay type: ADME, organism-based; set-up: dose 3 mg/kg, route intravenous; details: in vivo; how it was run: as §1
[6] = Volume of distribution in Sprague-Dawley rat at 3 mg/kg, iv; assay type: ADME, organism-based; set-up: dose 3 mg/kg, route intravenous; details: in vivo
How it was run: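 Sprague-Dawley rats (n = 3) received a single 3 mg/kg iv dose, given as the TFA salt, in DMSO/PEG400/water 20%/60%/20%. Plasma clearance, half-life and volume of distribution were derived.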

[7] = Cmax in Sprague-Dawley rat at 3 mg/kg, po; assay type: ADME, organism-based; set-up: dose 3 mg/kg, route oral; details: in vivo; how it was run: as §1
[8] = AUC in Sprague-Dawley rat at 3 mg/kg, po; assay type: ADME, organism-based; set-up: dose 3 mg/kg, route oral; details: plasma
How it was run: (§2)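 Single-dose rat PK with the compound given as its TFA salt to Sprague-Dawley rats (n = 3) in DMSO/PEG400/water 20%/60%/20%. Dosing was 3 mg/kg iv and 3 mg/kg po.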

[9] = Oral bioavailability in Sprague-Dawley rat at 3 mg/kg; assay type: ADME, organism-based; details: in vivo; how it was run: as §2
[10] = Drug level in Sprague-Dawley rat liver at 3 mg/kg, po after 6 hrs; assay type: ADME, organism-based; set-up: dose 3 mg/kg, route oral; details: read-out: Drug uptake; how it was run: as §1
[11] = Intrinsic clearance in rat liver microsomes assessed per mg of protein; assay type: ADME, Microsome
[12] = Intrinsic clearance in dog liver microsomes assessed per mg of protein; assay type: ADME, Canis lupus familiaris, Microsome
[13] = Intrinsic clearance in human liver microsomes assessed per mg of protein; assay type: ADME, Microsome
[14] = Ratio of drug level in liver to plasma in Sprague-Dawley rat liver at 3 mg/kg, po after 6 hrs; assay type: ADME, organism-based; set-up: dose 3 mg/kg, route oral; how it was run: as §1
Hepatitis C virus [15] = test: Ratio of EC50 for HCV1b to EC50 for HCV1b in presence of 50% normal human serum; assay type: functional, Hepacivirus hominis, genotype 1b
[16] = Fraction unbound in human plasma; assay type: ADME, cell-free

SMILES	EC50 (Hepatitis C virus [1])	IC50 (Hepatitis C virus [2])	EC50 (Hepatitis C virus [3])	Ratio EC50 (Hepatitis C virus [15])	further results
CN1CCC(NC2COc3ccccc3-c3c(C4CCCCC4)c4ccc(C(=O)O)cc4n3C2)CC1 (racemic)	224 nM	21 nM	1130 nM	4	
O=C(O)c1ccc2c(C3CCCCC3)c3n(c2c1)CCCOc1ccccc1-3	2740 nM	42 nM			
CC(C)N1CC[C@H](N2CCn3c(c(C4CCCCC4)c4sc(C(=O)O)cc43)-c3ccccc3C2)C1	150 nM	19 nM			
CN(C)CCN1CCn2c(c(C3CCCCC3)c3ccc(C(=O)O)cc32)-c2ccccc2C1		27 nM			clearance [4]: 61 mL/min/kg; half-life [5]: 1.6 h; Vd [6]: 5.1 L/kg; Cmax [7]: 200 nM; AUC [8]: 0.7 µM·h; concentration at 6 h [10]: 640 nM; microsomal CLint [11]: 100 µL/min/mg; microsomal CLint [12]: 26 µL/min/mg; microsomal CLint [13]: 5 µL/min/mg
CN(C)CCN1CC2(COc3ccccc3-c3c(C4CCCCC4)c4ccc(C(=O)O)cc4n3C2)C1	80 nM	4 nM	454 nM		
CN(C)CCN(C)C1COc2ccccc2-c2c(C3CCCCC3)c3ccc(C(=O)O)cc3n2C1 (racemic)	73 nM	15 nM	313 nM		fraction unbound [16]: 0.027
CN(C)CCCNC1COc2ccccc2-c2c(C3CCCCC3)c3ccc(C(=O)O)cc3n2C1 (racemic)	258 nM	17 nM	1370 nM	4	
CCN(CC)C1CCN(C(=O)Cn2c(-c3ccc(Cl)cc3)c(C3CCCCC3)c3ccc(C(=O)O)cc32)CC1		48 nM			Kp at 6 h [14]: 16
CC(C)N1CC2(COc3ccccc3-c3c(C4CCCCC4)c4ccc(C(=O)O)cc4n3C2)C1	338 nM	30 nM	590 nM		
COc1ccc2c(c1)[C@H]1[C@@H](CCN1CCN(C)C)Cn1c-2c(C2CCCCC2)c2ccc(C(=O)O)cc21	29 nM	4 nM			
CNC1COc2ccccc2-c2c(C3CCCCC3)c3ccc(C(=O)O)cc3n2C1 (racemic)	1030 nM	51 nM	4980 nM		
CN(C)C1COc2ccccc2-c2c(C3CCCCC3)c3ccc(C(=O)O)cc3n2C1 (racemic)	570 nM	32 nM	2110 nM	4	
CN(C)CCO[C@@H]1COc2ccccc2-c2c(C3CCCCC3)c3ccc(C(=O)O)cc3n2C1	78 nM	19 nM	493 nM	6	
NCCNC1COc2ccccc2-c2c(C3CCCCC3)c3ccc(C(=O)O)cc3n2C1 (racemic)	591 nM	12 nM	1700 nM	4	
CN(C)CCO[C@H]1COc2ccccc2-c2c(C3CCCCC3)c3ccc(C(=O)O)cc3n2C1	432 nM	72 nM	1410 nM		
CN(C)CCN(C)[C@@H]1COc2ccccc2-c2c(C3CCCCC3)c3ccc(C(=O)O)cc3n2C1	338 nM	35 nM	1680 nM	3	
CN(C)CC(=O)N(C)C1COc2ccccc2-c2c(C3CCCCC3)c3ccc(C(=O)O)cc3n2C1 (stereo not drawn)	73 nM	31 nM	743 nM	10	fraction unbound [16]: 0.005
CN(CCN1CCCC1)C1COc2ccccc2-c2c(C3CCCCC3)c3ccc(C(=O)O)cc3n2C1 (racemic)	99 nM	11 nM	335 nM		
CNCCN(C)C1COc2ccccc2-c2c(C3CCCCC3)c3ccc(C(=O)O)cc3n2C1 (racemic)	83 nM	9 nM	550 nM		
CC(C)N(CCN(C)C)C1COc2ccccc2-c2c(C3CCCCC3)c3ccc(C(=O)O)cc3n2C1 (racemic)	138 nM	34 nM	1200 nM	7	

Continued by falling IC50 (Hepatitis C virus [2]), values first:

EC50 (Hepatitis C virus [1])	IC50 (Hepatitis C virus [2])	SMILES	EC50 (Hepatitis C virus [3])	Ratio EC50 (Hepatitis C virus [15])	further results
2480 nM	63 nM	COCCNC1COc2ccccc2-c2c(C3CCCCC3)c3ccc(C(=O)O)cc3n2C1 (racemic)			
766 nM	51 nM	CN(C)C(=O)CNC1COc2ccccc2-c2c(C3CCCCC3)c3ccc(C(=O)O)cc3n2C1 (racemic)	> 5000 nM		
170 nM	47 nM	CN(C)CC(=O)NC1COc2ccccc2-c2c(C3CCCCC3)c3ccc(C(=O)O)cc3n2C1 (racemic)	1430 nM		
10400 nM	35 nM	O=C(O)c1ccc2c(C3CCCCC3)c3n(c2c1)CCCc1ccccc1-3			
173 nM	32 nM	CN(C)CCNC1COc2ccccc2-c2c(C3CCCCC3)c3ccc(C(=O)O)cc3n2C1 (racemic)	856 nM	4	clearance [4]: 21 mL/min/kg; half-life [5]: 3 h; Vd [6]: 3.2 L/kg; Cmax [7]: 300 nM; AUC [8]: 0.9 µM·h; bioavailability [9]: 20%; concentration at 6 h [10]: 1300 nM; microsomal CLint [11]: 7 µL/min/mg; microsomal CLint [12]: 7 µL/min/mg; microsomal CLint [13]: 5 µL/min/mg; Kp at 6 h [14]: 21
153 nM	11 nM	CCN(CCN(C)C)C1COc2ccccc2-c2c(C3CCCCC3)c3ccc(C(=O)O)cc3n2C1 (racemic)	1030 nM	7	
90 nM	10 nM	CN(CCN1CCOCC1)C1COc2ccccc2-c2c(C3CCCCC3)c3ccc(C(=O)O)cc3n2C1 (racemic)	312 nM		
120 nM	10 nM	CN1CCN(C2COc3ccccc3-c3c(C4CCCCC4)c4ccc(C(=O)O)cc4n3C2)CC1 (racemic)	361 nM		
66 nM	8 nM	CN1CCN(CCN(C)C2COc3ccccc3-c3c(C4CCCCC4)c4ccc(C(=O)O)cc4n3C2)CC1 (racemic)	581 nM	9	fraction unbound [16]: 0.011
